Data published in ChEMBL document CHEMBL4229493, “Synthesis and anticancer activity studies of indolylisoxazoline analogues” (Bioorg Med Chem Lett, 2018).
Activity calls are given as the source filed them. The rule behind the calls is not given here.

Experiments:
Type in all cases: functional, cell-based
MDA-MB-231 = assay: Growth inhibition of human MDA-MB-231 cells after 48 hrs by MTT assay; settings: MDA-MB-231, 48 h
LNCaP C4-2 [1] = assay: Growth inhibition of human C4-2 cells after 48 hrs by MTT assay; settings: LNCaP C4-2, 48 h
CWR22R = assay: Growth inhibition of human 22Rv1 cells after 48 hrs by MTT assay; settings: 22Rv1, 48 h
HEK293 = assay: Growth inhibition of HEK293 cells after 48 hrs by MTT assay; settings: Homo sapiens, HEK293, 48 h
BXPC-3 = assay: Growth inhibition of human BxPC3 cells after 48 hrs by MTT assay; settings: BXPC-3, 48 h
PC-3 = assay: Growth inhibition of human PC3 cells after 48 hrs by MTT assay; settings: PC-3, 48 h
LNCaP C4-2 [2] = assay: Antimigratory activity against human C4-2 cells at 10 uM after 12 to 48 hrs by wound healing assay
How it was run: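 A scratch was made in a C4-2 monolayer. Cells were incubated further for 12, 24 and 48 h, then fixed and imaged to follow migration into the wound.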

LNCaP C4-2 [3] = assay: Induction of apoptosis in human C4-2 cells assessed as PARP cleavage at 2.5 uM after 48 hrs by Western blot analysis
LNCaP C4-2 [4] = assay: Induction of ROS generation in human C4-2 cells at 10 uM after 48 hrs by H2-DCF-DA staining based inverted fluorescent microscopic method
How it was run: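 C4-2 cells left untreated or exposed 48 h to compound at 10 μM. H2O2 (10 μM) was the positive control. Intracellular ROS was stained with DCFDA and fluorescence quantified.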

LNCaP C4-2 [5] = assay: Induction of apoptosis in human C4-2 cells assessed as nuclear fragmentation at 2.5 uM after 48 hrs by acridine orange/ethidium bromide staining based inverted fluorescent microscopic method
How it was run: (§1)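 C4-2 cells were incubated 48 h with compound, alongside untreated controls. They were then stained with acridine orange (live and dead cells) and ethidium bromide (dead cells only). Nuclear morphology was scored for red fragmented nuclei as apoptosis versus necrosis.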

LNCaP C4-2 [6] = assay: Induction of apoptosis in human C4-2 cells assessed as DNA fragmentation by measuring DNA ladder formation at 10 uM after 48 hrs by agarose gel electrophoresis method
Prostatic carcinoma cell = assay: Cytotoxicity against human prostate cancer cells
LNCaP C4-2 [7] = assay: Induction of apoptosis in human C4-2 cells assessed as nuclear fragmentation at 3.5 uM after 48 hrs by acridine orange/ethidium bromide staining based inverted fluorescent microscopic method; how it was run: as §1
LNCaP C4-2 [8] = assay: Induction of apoptosis in human C4-2 cells assessed as PARP cleavage at 3.5 uM after 48 hrs by Western blot analysis
NCI-H460 = assay: Antiproliferative activity against human NCI-H460 cells

Row | Compound | IC50 (MDA-MB-231) [µM] | IC50 (LNCaP C4-2 [1]) [µM] | IC50 (BXPC-3) [µM] | IC50 (PC-3) [µM] | IC50 (NCI-H460) [µM] | IC50 (CWR22R) [µM] | IC50 (HEK293) [µM] | Activity (LNCaP C4-2 [2]) | Activity (LNCaP C4-2 [3]) | Activity (LNCaP C4-2 [4]) | Activity (LNCaP C4-2 [5]) | Activity (LNCaP C4-2 [6]) | IC50 (Prostatic carcinoma cell) [µM] | Activity (LNCaP C4-2 [7]) | Activity (LNCaP C4-2 [8])
1 | Cc1[nH]c2ccccc2c1C1CC(c2ccncc2)=NO1 (stereo not given) | 26.6 | 45.1 | 95.5 | 21.2 | – | 17.3 | > 100 | – | – | – | – | – | – | – | –
2 | Cc1c(C2CC(c3ccncc3)=NO2)c2ccccc2n1Cc1ccc(Cl)cc1 (stereo not given) | 6.66 | 2.5 | 13.5 | 11.2 | – | 8.33 | 2.5 | Active | Active | inactive | Active | Active | – | – | –
3 | COc1ccc2c(C3CC(c4ccncc4)=NO3)cn(Cc3ccc(Cl)cc3)c2c1 (stereo not given) | > 100 | > 100 | > 100 | 95.1 | – | 17.3 | 37.2 | – | – | – | – | – | – | – | –
4 | COc1ccc2c(c1)c(C1CC(c3ccncc3)=NO1)cn2Cc1ccc(Cl)cc1 (stereo not given) | 26 | > 100 | > 100 | 55.2 | – | 10.6 | 14.2 | – | – | – | – | – | – | – | –
5 | OO | – | – | – | – | – | – | – | – | – | Active | – | – | – | – | –
6 | c1ccc2c(C3CC(c4ccc5c(c4)OCO5)=NO3)c[nH]c2c1 (stereo not given) | 26.6 | 15.8 | 27 | > 100 | – | > 100 | > 100 | – | – | – | – | – | – | – | –
7 | COc1ccc2[nH]cc(C3CC(c4cc(OC)c(OC)c(OC)c4)=NO3)c2c1 (stereo not given) | 26 | 71.2 | > 100 | 42.6 | – | 11.3 | 45.4 | – | – | – | – | – | – | – | –
8 | COc1cc(-c2nnc(-c3cn(C)c4ccccc34)[nH]2)cc(OC)c1OC | – | – | – | – | – | – | – | – | – | – | – | – | 0.8 | – | –
9 | COc1cccc2c1C(=O)c1c(O)c3c(c(O)c1C2=O)C[C@@](O)(C(=O)CO)C[C@@H]3O[C@H]1C[C@H](N)[C@H](O)[C@H](C)O1 [DOXORUBICIN] | – | 3.25 | 9.12 | 9.58 | – | – | 3.9 | – | – | – | – | – | – | – | –

Continued, in another order:

Row | IC50 (MDA-MB-231) [µM] | IC50 (LNCaP C4-2 [1]) [µM] | IC50 (BXPC-3) [µM] | IC50 (PC-3) [µM] | IC50 (NCI-H460) [µM] | Compound | IC50 (CWR22R) [µM] | IC50 (HEK293) [µM] | Activity (LNCaP C4-2 [2]) | Activity (LNCaP C4-2 [3]) | Activity (LNCaP C4-2 [4]) | Activity (LNCaP C4-2 [5]) | Activity (LNCaP C4-2 [6]) | IC50 (Prostatic carcinoma cell) [µM] | Activity (LNCaP C4-2 [7]) | Activity (LNCaP C4-2 [8])
10 | 11.7 | 5 | 13.5 | 15.5 | – | COc1cc(C2=NOC(c3c[nH]c4ccccc34)C2)cc(OC)c1OC (stereo not given) | 4.51 | 5 | – | – | – | – | – | – | – | –
11 | 19.7 | 12.8 | 30.5 | > 100 | – | c1ccc2c(C3CC(c4ccncc4)=NO3)c[nH]c2c1 (stereo not given) | > 100 | > 100 | – | – | – | – | – | – | – | –
12 | 5 | 8 | 9.5 | 12.9 | – | Fc1ccc2c(C3CC(c4ccncc4)=NO3)c[nH]c2c1 (stereo not given) | 3.66 | 9.5 | – | – | – | – | – | – | – | –
13 | > 100 | > 100 | 68.5 | > 100 | – | COc1ccc2[nH]cc(C3CC(c4ccncc4)=NO3)c2c1 (stereo not given) | 35.5 | > 100 | – | – | – | – | – | – | – | –
14 | 7.38 | 3.5 | 9.5 | 10.5 | – | COc1ccc2c(C3CC(c4ccncc4)=NO3)c[nH]c2c1 (stereo not given) | 16.3 | 4.16 | Active | – | inactive | – | Active | – | Active | Active
15 | 13.7 | 11.4 | > 100 | 25.7 | – | Clc1ccc(Cn2cc(C3CC(c4ccncc4)=NO3)c3ccccc32)cc1 (stereo not given) | 9.6 | 10.2 | – | – | – | – | – | – | – | –
16 | – | – | – | – | 0.0062 | COc1cc(-c2cnc(-c3ccc4c(ccn4C)c3)o2)cc(OC)c1OC | – | – | – | – | – | – | – | – | – | –
17 | > 100 | 65.5 | > 100 | 70.1 | – | COc1ccc(C2=NOC(c3c[nH]c4ccccc34)C2)cc1OC (stereo not given) | 16.7 | > 100 | – | – | – | – | – | – | – | –
